Source: PubChem BioAssay
The full list was thinned out, with hits kept by preference.
HSF1 activator: increases HSF-1 driven luciferase reporter signal. NIH3T3-HGL HSF-1 luciferase reporter, MG132, 8 h; 100% = twice DMSO control signal. activation, % at 9 µM. actives 1.7% (n = 300,000);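 active = mean replicate activation of at least 50% with a set share of replicates each reaching 50%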
Lmaj promast: reduces viability of Leishmania major promastigotes. AID 1063. inhibition, % at 10 µM. actives 9% (n = 200,000). resazurin fluorescence viability; in the data active = inhibition above about 50%;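 also: promastigotes grown with compound for 44 hours at 28 °C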
Hsp70 act: switches on Hsp70 transcription; actives 0.04% (n = 200,000); activation, % at 10 µM; HeLa Hsp70 promoter luciferase reporter, luminescence; scaled: vehicle 0, proteasome-inhibitor control 100%;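 active = activation above the mean across all tested compounds plus 3 SD, cutoff set per campaign, cut at about 5.5% in these data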
HSF1 inhib: HSF1 inhibition; NIH3T3-HGL HSE-luciferase, MG132-induced, luminescence 8 h; hits give low values; activity change, negative = inhibition, % at 7.5 µM (by protocol); actives 0.77% (n = 300,000); AID 2098;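 active = more than half of replicate wells show activity change below -50%, luminescence cut by over half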;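 also: luciferase reports HSF-1 transcriptional activity via heat shock element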
T cruzi inh: T. cruzi replication inhibition | actives 1.4% (n = 300,000) | inhibition, % (no concentration beside the values) | T. cruzi beta-gal in NIH3T3, luminescence, 90 h;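 active = mean inhibition across valid replicates above about 55%, limit read from the data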;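 also: signal also drops with host cell toxicity which is not excluded here; higher percent means less beta-gal luminescence so fewer parasites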
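System: NIH/3T3 fibroblasts plus reporter T. cruzi. Medium: DMEM plus 2% FBS. Probe or stimulus: 5000 reporter trypomastigotes per well. Compound: single 50 nL compound addition per well in DMSO. Incubation: co-culture of at least 90 h after 3 h attachment. Detection: GalScreen β-gal luminescence, detergent lysis, 60 min. Evaluation: parasite load inhibition, %.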
Numbers stand for hits; . = inactive; / = no result given.

SMILES	HSF1 activator	Lmaj promast	Hsp70 act	HSF1 inhib	T cruzi inh
CC1(C)COC(Nc2cccc(Cl)c2)=N1	.	.	.	.	.
CN(C(=O)c1ccc(Cl)nc1)C1(c2ccccc2Cl)CCCCC1=O (stereo unspecified)	.	.	.	.	.
N#CC1(c2ccccc2)CCN(C2CC(=O)N(c3ccc4c(c3)OCO4)C2=O)CC1 (stereo unspecified)	.	.	.	.	.
COc1ccc(OCC(=O)N2CCN(C/C=C/c3ccccc3)CC2)cc1	.	73.5	.	.	.
O=C(COc1ccccc1)N1CCN(C/C=C/c2ccccc2)CC1	.	91.8	.	.	.
C=CCn1c(O)c(C(CC)=Nc2ccc3c(c2)CCC3)c(=O)[nH]c1=O	74.0	/	/	.	.
CCCCn1c(O)c(C(C)=NCCCN(CC)CC)c(=O)[nH]c1=O	.	.	.	.	58.4
Cc1ccccc1-n1c(O)c(C=Nc2ccc(N(C)C)cc2)c(=O)[nH]c1=O	64.0	57.9	.	.	.
O=C(c1ccc(Cl)cc1)C1CCCN(Cc2ccc3c(c2)OCCO3)C1 (stereo unspecified)	.	91.6	.	-59.8	.
Cc1ccccc1-n1c(/C=C/c2ccccn2)nc2ccccc2c1=O	.	/	/	.	.
O=C(c1ccc(Cl)cc1)C1CCCN(Cc2ccc3ncccc3c2)C1 (stereo unspecified)	.	87.7	.	.	.
Cc1[nH]n(-c2ccccc2)c(=O)c1C(c1ccc([N+](=O)[O-])cc1)c1c(C)[nH]n(-c2ccccc2)c1=O	.	61.8	.	.	.
CP(=O)(O)CCCN	.	.	.	.	.
COc1cc(C)cc(CN2CC=C(c3ccccc3)CC2)c1O	.	64.5	.	.	.
C=CCN1CCC2(C)c3cc(O)ccc3CC1C2C (stereo unspecified)	.	/	/	.	.
COc1ccc(C(C)=O)cc1CN1CC=C(c2ccccc2)CC1	.	/	/	.	.
CCCCn1c(O)c(C(C)=NCCCN(C)C)c(=O)[nH]c1=O	.	.	.	.	.
Nc1c2c(nc3sc4c(c13)CCCCC4)CCCC2	.	92.8	.	.	.
Cc1ccccc1C1=NCC(=O)N(CC(=O)N2CCCCC2)c2sc(C)c(C)c21	.	.	.	.	.
O=C(CCCOc1ccc(Cl)cc1Cl)N1CCC2(CC1)OCCO2	.	.	.	.	.
CC/C(=C\C=C\[C@@H]1C=C[C@@H]2CCC[C@H]2[C@@H]1C(=O)c1ccc[nH]1)[C@@H]1O[C@@H]([C@@H](C)C(=O)O)CC[C@@H]1C	.	.	.	.	65.1
Cc1cc(OCCCC(=O)NCc2cccs2)ccc1Cl	.	55.9	.	.	.
O=C(c1ccc2c(c1)OCO2)C1CCCN(Cc2ccc(F)c(F)c2)C1 (stereo unspecified)	.	/	/	.	.
COc1ccc2ccc(O)c(CN3CC=C(c4ccccc4)CC3)c2c1	200.7	.	.	.	.
O=C(COc1ccc(Br)cc1)N1CCN(Cc2ccc3c(c2)OCO3)CC1	.	/	/	.	.
SMILES	HSF1 activator	Lmaj promast	Hsp70 act	HSF1 inhib	T cruzi inh
CN1C(=O)NC(=O)C(C)(C2=CCCCC2)C1=O (stereo unspecified)	.	/	/	.	.
Cc1cccc(NP(=O)(Oc2ccccc2F)Oc2ccccc2F)c1C	.	80.5	.	.	.
Cc1cc(Cl)ccc1OCCCC(=O)NCc1cccs1	.	59.8	.	.	.
C#CCN1CCN(c2ccc(F)cc2)CC1	.	.	.	.	.
O=C(COc1ccccc1)N1CCN(CC(O)COc2ccccc2)CC1 (stereo unspecified)	.	.	.	.	.
CCCCn1c(O)c(C(CC)=NCCCN(C)C)c(=O)[nH]c1=O	.	.	.	.	56.9
O=C(COc1ccc(Cl)cc1)N1CCN(C/C=C/c2ccccc2)CC1	.	89.1	.	.	.
c1ccc2c(CNC3CCCCCC3)c[nH]c2c1	/	.	.	/	/
O=C(c1c[nH]c2ccc(S(=O)(=O)N3CCC4(CC3)OCCO4)cc2c1=O)N1CCC2(CC1)OCCO2	.	.	.	.	.
COc1ccc(C2=CC(c3ccc(OC)c(OC)c3)c3c(c4ccccc4oc3=O)O2)cc1OC (stereo unspecified)	.	/	/	-56.0	.
CSCCC(N=Cc1c(O)n(-c2ccc(Br)cc2)c(=O)[nH]c1=O)C(=O)OC(C)(C)C (stereo unspecified)	.	.	.	.	.
Fc1ccc(C(OCCN2CCCC2)c2ccc(F)cc2)cc1	.	90.5	.	.	.
Cc1[nH]c2ccccc2c1C(=O)C(=O)N1CCC2(CC1)OCCO2	.	.	.	.	.
